Results taken from ChEMBL document CHEMBL5260830, “Breakthroughs in neuroactive steroid drug discovery” (Bioorg Med Chem Lett, 2018).
Converted amounts (≈) assume the structure as drawn.

Legend:
[1] = biological target: GABA-A receptor; anion channel; assay: Displacement of [35S]-TBPS GABAA receptor in Wistar rat brain membrane incubated for 60 mins by competitive binding assay; type: cell membranes
Mus musculus [2] = species on record: Mus musculus; assay: Anticonvulsant activity in 6-Hz induced seizure mouse model assessed as protection against 6-Hz induced seizure; type: functional
How it was run: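 Tonic currents recorded from voltage-clamped ([…]) dentate gyrus granule cells of wild-type female mice. Value is fold potentiation of the mean normalized tonic response to 1 µM GABA, from four to eight cells per steroid and concentration. Anticonvulsant ED50 determined in the mouse 6-Hz psychomotor seizure model.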

[3] = biological target: GABA-A receptor; anion channel (Homo sapiens) (UniProt P14867+P47870+P18507+P28472+P48169+Q99928+Q9UN88+P34903+O00591+O14764+Q8N1C3+P18505+P78334+P47869+P31644+Q16445); assay: Potentiation of NAS mediated GABA (unknown origin) tonic effect assessed as fold potentiation; type: protein-complex assay; settings: filed as activator
[4] = biological target: GABA-A receptor; anion channel; assay: Displacement of [35S]-TBPS from rat synaptosomes GABAA receptor incubated for 90 mins by liquid scintillation counting method; type: subcellular, Synaptosome
[5] = biological target: Glutamate NMDA receptor; GRIN1/GRIN2B (Homo sapiens, UniProt Q05586+Q13224); assay: Inhibition of GluN1/GluN2B NMDA receptor (unknown origin) expressed in HEK293 cells; type: cell-based
How it was run: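 Potency measured in HEK293 cells transfected with rat GluN1 and GluN2B subunits.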

[6] = Permeability coefficient across apical to basolateral side in human Caco-2 cells assessed as drug recovery at pH 7.4; type: ADME, cell-based; settings: Caco-2, pH 7.4, read-out: Drug recovery
[7] = Permeability coefficient across apical to basolateral side in human Caco-2 cells at pH 7.4; type: ADME, cell-based; settings: Caco-2, pH 7.4, read-out: permeability
Rattus norvegicus = assay: Neuroprotective activity against transient middle cerebral artery occlusion induced cerebral infraction Sprague-Dawley rat model assessed as decrease in cerebral infraction volume at 12 mg/kg, ip and measured after 7 days by TTC staining based assay; type: functional; parameters: scale not given: the % may be the effect or the level left; settings: time 7 day
[8] = Inhibition of NMDA current in Sprague-Dawley rat Cortical neuron; type: functional, cell-based; settings: cortical neurone
[9] = Inhibition of NMDA induced calcium increase in Sprague-Dawley rat Cortical neuron; type: functional, cell-based, Cortical neurone
[10] = biological target: T1, GABA-A receptor; alpha-1/beta-2/gamma-2 (Homo sapiens, UniProt P14867+P18507+P47870); assay: Positive allosteric modulation of human GABAA alpha1beta2gamma2 receptor expressed in Xenopus laevis oocytes by two-microelectrode voltage-clamp assay; type: cell-based, Oocyte
T1 sequence (P14867 whole entry): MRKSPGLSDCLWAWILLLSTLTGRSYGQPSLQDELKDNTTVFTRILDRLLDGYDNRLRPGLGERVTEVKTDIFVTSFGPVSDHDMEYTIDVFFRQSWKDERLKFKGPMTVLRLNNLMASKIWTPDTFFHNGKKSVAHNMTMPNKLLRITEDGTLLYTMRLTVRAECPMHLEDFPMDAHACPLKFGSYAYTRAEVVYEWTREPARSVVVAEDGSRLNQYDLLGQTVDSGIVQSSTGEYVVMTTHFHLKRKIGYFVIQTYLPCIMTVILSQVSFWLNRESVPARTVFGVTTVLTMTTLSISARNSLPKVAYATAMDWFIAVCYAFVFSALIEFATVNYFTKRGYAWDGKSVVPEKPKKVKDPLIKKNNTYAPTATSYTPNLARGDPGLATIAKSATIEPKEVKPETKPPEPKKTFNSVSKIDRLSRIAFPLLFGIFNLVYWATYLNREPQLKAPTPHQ
T1 sequence (P47870 whole entry): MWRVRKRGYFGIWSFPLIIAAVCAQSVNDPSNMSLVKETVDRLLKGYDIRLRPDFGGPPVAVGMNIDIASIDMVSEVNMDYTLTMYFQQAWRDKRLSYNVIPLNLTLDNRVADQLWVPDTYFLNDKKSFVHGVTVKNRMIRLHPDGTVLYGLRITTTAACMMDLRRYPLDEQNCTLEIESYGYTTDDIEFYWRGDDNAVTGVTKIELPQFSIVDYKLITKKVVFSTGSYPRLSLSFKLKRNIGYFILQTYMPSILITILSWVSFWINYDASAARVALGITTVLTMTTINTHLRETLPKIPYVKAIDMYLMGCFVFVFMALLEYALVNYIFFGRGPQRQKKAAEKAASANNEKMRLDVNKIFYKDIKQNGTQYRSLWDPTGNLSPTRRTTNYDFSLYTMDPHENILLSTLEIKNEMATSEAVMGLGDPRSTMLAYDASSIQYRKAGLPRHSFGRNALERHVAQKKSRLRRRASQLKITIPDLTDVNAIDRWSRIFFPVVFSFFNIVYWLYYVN
T1 sequence (P18507 whole entry): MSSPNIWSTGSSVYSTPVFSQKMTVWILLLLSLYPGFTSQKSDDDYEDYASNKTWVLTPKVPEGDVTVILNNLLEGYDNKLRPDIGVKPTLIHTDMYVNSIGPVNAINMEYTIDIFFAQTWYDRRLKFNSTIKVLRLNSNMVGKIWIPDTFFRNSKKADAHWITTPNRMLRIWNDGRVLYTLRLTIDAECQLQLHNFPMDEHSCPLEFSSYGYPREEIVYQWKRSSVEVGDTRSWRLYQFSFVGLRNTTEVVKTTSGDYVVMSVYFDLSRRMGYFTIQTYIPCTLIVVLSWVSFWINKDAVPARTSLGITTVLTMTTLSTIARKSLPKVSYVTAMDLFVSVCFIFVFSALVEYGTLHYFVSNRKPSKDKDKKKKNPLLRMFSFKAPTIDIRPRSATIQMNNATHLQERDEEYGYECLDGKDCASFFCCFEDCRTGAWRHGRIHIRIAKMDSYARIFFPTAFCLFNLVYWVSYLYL
How it was run: (§1)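 PAM activity measured as EC50 in Xenopus oocytes expressing α1β2γ2L or α2β1γ2L GABAA receptors.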

[11] = biological target: T2, Gamma-aminobutyric acid receptor subunit alpha-2/beta-1/gamma-2 (Homo sapiens, UniProt P18505+P18507+P47869); assay: Positive allosteric modulation of human GABAA alpha2beta1gamma2 receptor expressed in Xenopus laevis oocytes by two-microelectrode voltage-clamp assay; type: cell-based, Oocyte; how it was run: as §1
T2 sequence (P18507 whole entry): T1 sequence (P18507 whole entry)
T2 sequence (P18505 whole entry): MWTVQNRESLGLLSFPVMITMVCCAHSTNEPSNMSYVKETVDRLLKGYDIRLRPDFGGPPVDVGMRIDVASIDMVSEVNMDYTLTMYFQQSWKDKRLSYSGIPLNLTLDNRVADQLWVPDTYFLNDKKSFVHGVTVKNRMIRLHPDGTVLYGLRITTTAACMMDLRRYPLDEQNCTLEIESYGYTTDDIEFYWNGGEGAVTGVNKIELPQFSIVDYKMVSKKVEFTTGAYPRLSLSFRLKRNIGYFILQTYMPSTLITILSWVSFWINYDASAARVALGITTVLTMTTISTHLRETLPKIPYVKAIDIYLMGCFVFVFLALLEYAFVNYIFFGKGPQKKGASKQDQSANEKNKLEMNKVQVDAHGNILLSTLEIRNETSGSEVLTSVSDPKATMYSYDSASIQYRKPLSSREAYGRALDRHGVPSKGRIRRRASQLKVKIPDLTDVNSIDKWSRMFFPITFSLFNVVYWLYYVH
T2 sequence (P47869 whole entry): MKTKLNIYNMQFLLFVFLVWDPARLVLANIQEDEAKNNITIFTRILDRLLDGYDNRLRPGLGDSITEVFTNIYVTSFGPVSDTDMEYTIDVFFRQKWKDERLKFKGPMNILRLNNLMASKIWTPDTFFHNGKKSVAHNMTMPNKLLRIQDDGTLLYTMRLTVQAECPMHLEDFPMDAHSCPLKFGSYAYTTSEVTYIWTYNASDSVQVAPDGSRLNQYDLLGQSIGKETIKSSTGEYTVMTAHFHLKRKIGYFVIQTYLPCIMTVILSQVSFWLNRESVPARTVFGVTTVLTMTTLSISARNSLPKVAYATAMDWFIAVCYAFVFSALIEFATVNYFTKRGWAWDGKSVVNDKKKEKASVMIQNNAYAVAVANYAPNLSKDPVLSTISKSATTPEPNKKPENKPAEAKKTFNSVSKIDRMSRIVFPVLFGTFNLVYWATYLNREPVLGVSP

[12] = Solubility of the compound in 45% HPbetaCD; type: physicochemical
Mus musculus [13] = species on record: Mus musculus; assay: Anxiolytic activity in mouse assessed as increase in time spent in open arm by elevated plus maze test; type: functional; settings: read-out: MED
How it was run: (§2)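 Mice were dosed orally. Anxiolytic activity was tested in the elevated plus maze and reported as minimum effective dose. Anticonvulsant activity was tested against pentylenetetrazole-induced seizures and reported as ED50. Therapeutic indices were given for the anxiolytic and anticonvulsant read-outs against a preliminary mouse safety measure.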

Mus musculus [14] = assay: Anticonvulsant activity in PTZ induced mouse administered orally; type: functional; settings: route po; how it was run: as §2
[15] = Therapeutic index, ratio of AD50 for mouse to MED for anxiolytic activity in mouse assessed as increase in time spent in open arm by elevated plus maze test; type: toxicity; settings: read-out: TI; how it was run: as §2
[16] = Therapeutic index, ratio of AD50 for mouse to ED50 for anticonvulsant activity in PTZ induced mouse administered orally; type: toxicity; settings: in vivo, route po, read-out: TI; how it was run: as §2

Chain of Glutamate NMDA receptor; GRIN1/GRIN2B (Q13224 whole entry, other chains not shown): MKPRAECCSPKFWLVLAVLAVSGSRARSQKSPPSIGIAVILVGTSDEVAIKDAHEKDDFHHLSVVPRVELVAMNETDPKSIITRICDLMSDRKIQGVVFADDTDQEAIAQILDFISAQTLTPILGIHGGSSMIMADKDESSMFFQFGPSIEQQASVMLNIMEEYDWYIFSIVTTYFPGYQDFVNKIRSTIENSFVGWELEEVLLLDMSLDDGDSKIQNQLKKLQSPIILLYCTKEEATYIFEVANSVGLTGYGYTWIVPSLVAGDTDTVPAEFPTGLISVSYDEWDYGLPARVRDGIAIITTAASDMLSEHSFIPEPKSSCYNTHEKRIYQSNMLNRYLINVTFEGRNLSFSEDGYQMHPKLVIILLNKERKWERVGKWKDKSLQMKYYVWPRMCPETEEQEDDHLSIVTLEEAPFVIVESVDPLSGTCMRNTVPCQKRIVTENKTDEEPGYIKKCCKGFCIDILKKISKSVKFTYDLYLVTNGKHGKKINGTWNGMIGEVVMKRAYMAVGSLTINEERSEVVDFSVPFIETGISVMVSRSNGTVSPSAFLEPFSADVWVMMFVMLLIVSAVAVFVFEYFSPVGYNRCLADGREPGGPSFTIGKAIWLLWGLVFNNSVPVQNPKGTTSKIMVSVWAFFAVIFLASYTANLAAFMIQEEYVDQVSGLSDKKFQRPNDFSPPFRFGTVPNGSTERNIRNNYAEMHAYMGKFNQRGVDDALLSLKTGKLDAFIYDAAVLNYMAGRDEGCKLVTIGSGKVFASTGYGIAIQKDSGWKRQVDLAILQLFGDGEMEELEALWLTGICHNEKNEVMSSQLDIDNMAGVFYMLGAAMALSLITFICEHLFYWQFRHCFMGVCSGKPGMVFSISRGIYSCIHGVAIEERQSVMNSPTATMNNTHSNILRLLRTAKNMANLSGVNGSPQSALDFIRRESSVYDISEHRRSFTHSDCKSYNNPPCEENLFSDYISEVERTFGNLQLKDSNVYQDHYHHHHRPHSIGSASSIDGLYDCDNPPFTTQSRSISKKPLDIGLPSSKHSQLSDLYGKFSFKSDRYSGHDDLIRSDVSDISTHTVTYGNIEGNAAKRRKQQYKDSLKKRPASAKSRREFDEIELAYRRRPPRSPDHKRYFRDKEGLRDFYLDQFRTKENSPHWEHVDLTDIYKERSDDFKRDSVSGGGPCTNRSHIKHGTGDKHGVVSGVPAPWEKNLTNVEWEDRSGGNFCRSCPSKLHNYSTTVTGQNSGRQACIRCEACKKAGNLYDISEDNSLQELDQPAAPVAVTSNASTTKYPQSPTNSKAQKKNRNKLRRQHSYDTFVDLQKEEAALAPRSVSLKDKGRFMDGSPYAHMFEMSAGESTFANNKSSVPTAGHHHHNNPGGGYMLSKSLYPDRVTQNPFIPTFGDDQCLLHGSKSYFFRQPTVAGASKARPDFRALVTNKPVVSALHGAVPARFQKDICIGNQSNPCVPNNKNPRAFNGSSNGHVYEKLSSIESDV

## COCCC(CO)(CCOC)C(=O)[C@H]1CC[C@H]2[C@@H]3CC[C@H]4C[C@@H]5O[C@@H]5C[C@]4(C)[C@H]3CC[C@]12C
[1]
  IC50: 5000 nM

## CC(=O)[C@H]1CC[C@H]2[C@@H]3CC[C@H]4C[C@H](O)CC[C@]4(C)[C@H]3CC[C@]12C [BREXANOLONE]
Mus musculus [2]
  ED50: 4.2 mg/kg
[3]
  fold change (FC): 4.36
[4]
  IC50: 86 nM

## CC(=O)[C@H]1CC[C@H]2[C@@H]3CC[C@@H]4C[C@H](OC(=O)[C@@H](N)CCC(=O)O)CC[C@]4(C)[C@H]3CC[C@]12C
[5]
  IC50: 51700 nM

## CC(=O)[C@H]1CC[C@H]2[C@@H]3CC[C@H]4C[C@@H](O)CC[C@]4(C)[C@H]3CC[C@]12C [SEPRANOLONE]
Mus musculus [2]
  ED50: > 100 mg/kg
[3]
  fold change (FC): 0.76

## CC(=O)[C@H]1CC[C@H]2[C@@H]3C[C@H]4OC[C@@]5(CC[C@@H](O)CC45)[C@H]3CC[C@]12C (stereo not given in full)
[4]
  IC50: 141 nM

## CC(=O)[C@H]1CC[C@H]2[C@@H]3CCC4=C[C@H](O)C[C@@H]5O[C@H](C[C@]12C)[C@@H]3[C@]45C
[4]
  IC50: 72 nM

## CC(=O)[C@H]1CC[C@H]2[C@@H]3CC[C@H]4C[C@H](O)C[C@H]5O[C@H](C[C@]12C)[C@@H]3[C@]45C
[4]
  IC50: 93 nM

## C[C@@]12CCC[C@H]1[C@@H]1CC[C@@H]3C[C@H](NC(=O)[C@@H](N)CC(=O)O)CC[C@]3(C)[C@H]1CC2
[6]
  recovery: < 50%
[7]
  Papp A→B: 0.22 ×10⁻⁶ cm/s
[5]
  IC50: 1000 nM

## C=C(C)CC[C@@H](C)[C@H]1CC[C@H]2[C@@H]3C[C@@H](O)[C@@]4(O)C[C@H](O)CC[C@]4(CO)[C@H]3CC[C@]12C
Rattus norvegicus
  Activity: 30%
[8]
  IC50: 10300 nM
[9]; Rattus norvegicus, Sprague-Dawley, Cortical neurone
  IC50: 7800 nM
[9]; cortical neurone
  IC50: 10300 nM

## CC(=O)[C@H]1CC[C@H]2[C@@H]3CC[C@H]4C[C@](C)(O)CC[C@]4(C)[C@H]3CC[C@]12C [GANAXOLONE]
Mus musculus [2]
  ED50: 1.5 mg/kg
[3]
  fold change (FC): 3.47
[10]
  EC50: 200 nM
[11]
  EC50: 100 nM
[12]
  solubility: 20 mM (≈ 6650 µg/mL)
Mus musculus [13]
  minimal effective dose: 20 mg/kg
Mus musculus [14]
  ED50: 23 mg/kg
[15]
  selectivity ratio: 3.3
[16]
  selectivity ratio: 3

## CC(=O)[C@H]1CC[C@H]2[C@@H]3CC[C@@H]4C[C@H](O)CC[C@]4(C)[C@H]3CC[C@]12C [ELTANOLONE]
Mus musculus [2]
  ED50: 7.7 mg/kg
[3]
  fold change (FC): 2.24

## C[C@@]12CCC[C@H]1[C@@H]1CC[C@@H]3C[C@H](NC(=O)O)CC[C@]3(C)[C@H]1CC2
[5]
  IC50: 21700 nM

## CC(=O)[C@H]1CC[C@H]2[C@@H]3CC[C@H]4C[C@H](O)CC[C@]4(C)[C@H]3C(=O)C[C@]12C [ALFAXALONE]
Mus musculus [2]
  ED50: 8.8 mg/kg
[3]
  fold change (FC): 1.98

## CC(=O)[C@H]1CC[C@H]2[C@@H]3CC[C@H]4C[C@@H]5O[C@@H]5C[C@]4(C)[C@H]3CC[C@]12C
[1]
  IC50: 255 nM

## C[C@@]12CCC[C@H]1[C@@H]1CC[C@@H]3C[C@H](NC(=O)[C@@H](N)CCC(=O)O)CC[C@]3(C)[C@H]1CC2
[6]
  recovery: < 50%
[7]
  Papp A→B: 0.22 ×10⁻⁶ cm/s
[5]
  IC50: 1400 nM

## CC(=O)[C@H]1CC[C@H]2[C@@H]3CC[C@@H]4C[C@H](O)C[C@@H]5O[C@H](C[C@]12C)[C@@H]3[C@]45C
[4]
  IC50: 490 nM

## C[C@@]12CCC[C@H]1[C@@H]1CC[C@@H]3C[C@H](NC(=O)CC(=O)O)CC[C@]3(C)[C@H]1CC2
[5]
  IC50: 15400 nM

## C[C@]12CC[C@@H](O)C[C@@H]1CC[C@@H]1[C@@H]2CC[C@]2(C)[C@@H](C(=O)CO)CC[C@@H]12
Mus musculus [2]
  ED50: 5 mg/kg
[3]
  fold change (FC): 3.52

## COCC(=O)[C@H]1CC[C@H]2[C@@H]3CC[C@H]4C[C@@H]5O[C@@H]5C[C@]4(C)[C@H]3CC[C@]12C
[1]
  IC50: 625 nM
